Laboratory results: ChEMBL document CHEMBL1132225, “Novel antidiabetic and hypolipidemic agents. 3. Benzofuran-containing thiazolidinediones” (J Med Chem, 1999)
Values joined by “and” are separate entries in the source; they are usually repeats but may differ in a detail not shown here. Equal entries are not always repeated. Active and inactive are the calls of the source. The calls are words filed in the database; no cut-off is given here.

How the values were obtained:
Rattus norvegicus [1] = species: Rattus norvegicus; assay: The AUC(0-t)values in female wistar rats.; assay type: ADME, organism-based; settings: in vivo
[2] = Pharmacokinetic Parameter, Kel is elimination rate constant in Female Wistar Rats at 100 mg/kg by po administration; assay type: ADME, organism-based; set-up: dose 100 mg/kg, route oral; settings: rat, in vivo
Mus musculus [3] = species: Mus musculus; assay: The compound was tested for percent reduction of plasma triglyceride after 6 days of treatment.; assay type: functional; set-up: concentration or dose not given beside the values
[4] = target: T1, Peroxisome proliferator-activated receptor alpha (Homo sapiens) (UniProt Q07869); assay: Compound was tested for fold transactivation of human Peroxisome proliferator activated receptor alpha at 50 uM
T1 sequence (whole entry): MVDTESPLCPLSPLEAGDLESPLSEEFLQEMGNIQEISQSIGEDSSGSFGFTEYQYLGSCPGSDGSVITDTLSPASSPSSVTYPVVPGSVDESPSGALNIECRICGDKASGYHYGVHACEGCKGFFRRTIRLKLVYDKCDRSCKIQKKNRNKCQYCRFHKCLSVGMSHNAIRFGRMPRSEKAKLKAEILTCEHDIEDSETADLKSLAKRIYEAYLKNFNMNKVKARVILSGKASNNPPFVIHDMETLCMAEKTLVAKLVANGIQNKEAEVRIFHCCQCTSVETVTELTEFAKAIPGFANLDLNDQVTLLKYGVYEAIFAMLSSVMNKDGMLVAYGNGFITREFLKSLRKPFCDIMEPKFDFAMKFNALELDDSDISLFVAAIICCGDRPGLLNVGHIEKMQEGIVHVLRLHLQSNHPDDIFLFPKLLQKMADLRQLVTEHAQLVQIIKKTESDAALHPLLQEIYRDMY

[5] = Pharmacokinetic Parameter, AUC (0-t) is the area under the plasma concentration versus time curve in Female Wistar Rats at 100 mg/kg by po administration; assay type: ADME, organism-based; set-up: dose 100 mg/kg, route oral; settings: rat
[6] = Pharmacokinetic Parameter, Tmax is the time at which maximum concentration (Cmax) is reached in Female Wistar Rats at 100 mg/kg by po administration; assay type: ADME, organism-based; set-up: dose 100 mg/kg, route oral; settings: rat, in vivo
[7] = The half life period in female wistar rats.; assay type: ADME, organism-based; settings: rat, in vivo
Method in brief: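 Female Wistar rats (200–225 g), fasted 12 h overnight with water, fed 3 h post-dose; single 100 mg/kg oral dose as 0.5% CMC suspension. Retro-orbital blood sampled at multiple times; 0.2 mL plasma extracted, analysed by reverse-phase C18 HPLC with internal standard. Parameters by noncompartmental analysis; mean ± SD, n = 4.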

[8] = The Kel values in female wistar rats.; assay type: ADME, organism-based; settings: rat, in vivo
[9] = The Tmax values in female wistar rats.; assay type: ADME, organism-based; settings: rat, in vivo
Mus musculus [10] = assay: Percent reduction in plasma triglyceride (TG) after 6 days of treatment. It is the mean of standard deviation observed in plasma triglyceride (TG) in db/db mice at dose of 30 mg/kg/day; NA = Not Active; assay type: functional, organism-based
Mus musculus [11] = assay: Percent reduction in plasma triglyceride (TG) after 6 days of treatment. It is the mean of standard deviation observed in plasma triglyceride (TG) in db/db mice at dose of 200 mg/kg/day; assay type: functional; settings: route oral
[12] = Pharmacokinetic Parameter, AUC (0-infinity) is the area under the plasma concentration versus time curve extrapolated to infinity in Female Wistar Rats at 100 mg/kg by po administration; assay type: ADME, organism-based; set-up: time infinity, dose 100 mg/kg, route oral; settings: rat, read-out: AUC 0-infinity
[13] = The Cmax values in female wistar rats.; assay type: ADME, organism-based; settings: rat, in vivo
Mus musculus [14] = species: Mus musculus; assay: Percent reduction of plasma glucose after 6 days of treatment (various doses).; assay type: functional
Mus musculus [15] = assay: Percent reduction of plasma glucose (PG) after 6 days of treatment. It is the mean of standard deviation observed in plasma glucose (PG) in db/db mice at dose of 200 mg/kg/day; assay type: functional; settings: route oral
Rattus norvegicus [16] = species: Rattus norvegicus; assay: The AUC(0-infinity) values in female wistar rats.; assay type: ADME, organism-based; set-up: time infinity; settings: in vivo
[17] = Pharmacokinetic Parameter, half life period measured in Female Wistar Rats at 100 mg/kg by po administration; assay type: ADME, organism-based; set-up: dose 100 mg/kg, route oral; settings: rat, in vivo
Mus musculus [18] = assay: Percent reduction of plasma glucose (PG) after 6 days of treatment. It is the mean of standard deviation observed in plasma glucose (PG) in db/db mice at dose of 30 mg/kg/day; NA = Not Active; assay type: functional, organism-based
[19] = Pharmacokinetic Parameter, Cmax is observed maximum plasma concentration in Female Wistar Rats at 100 mg/kg by po administration; assay type: ADME, organism-based; set-up: dose 100 mg/kg, route oral; settings: rat
Mus musculus [20] = assay: Percent reduction of plasma glucose (PG) after 6 days of treatment. It is the mean of standard deviation observed in plasma glucose (PG) in db/db mice at dose of 30 mg/kg/day; assay type: functional; settings: route oral
Mus musculus [21] = assay: Percent reduction in plasma triglyceride (TG) after 6 days of treatment. It is the mean of standard deviation observed in plasma triglyceride (TG) in db/db mice at dose of 30 mg/kg/day; assay type: functional; settings: route oral
Mus musculus [22] = species: Mus musculus; assay: The compound was tested for percent reduction of plasma triglyceride after 6 days of treatment; Not Active; assay type: functional, organism-based
Mus musculus [23] = assay: Percent reduction of plasma glucose (PG) after 6 days of treatment. It is the mean of standard deviation observed in plasma glucose (PG) in db/db mice at dose of 100 mg/kg/day; assay type: functional; settings: route oral
Mus musculus [24] = assay: Percent reduction in plasma triglyceride (TG) after 6 days of treatment. It is the mean of standard deviation observed in plasma triglyceride (TG) in db/db mice at dose of 100 mg/kg/day; NA = Not Active; assay type: functional
Mus musculus [25] = assay: Percent reduction in plasma triglyceride (TG) after 6 days of treatment. It is the mean of standard deviation observed in plasma triglyceride (TG) in db/db mice at dose of 100 mg/kg/day; assay type: functional; settings: route oral
Mus musculus [26] = species: Mus musculus; assay: The compound was tested for percent reduction of plasma glucose after 6 days of treatment; Not Active; assay type: functional, organism-based
Mus musculus [27] = assay: Percent reduction of plasma glucose (PG) after 6 days of treatment. It is the mean of standard deviation observed in plasma glucose (PG) in db/db mice at dose of 100 mg/kg/day; NA = Not Active; assay type: functional, organism-based
Mus musculus [28] = species: Mus musculus; assay: The compound was tested for percent reduction of plasma triglyceride after 6 days of treatment; not active; assay type: functional, organism-based

k el [2] | AUC(0-t) [5] | Tmax [6] | AUC(0-inf) [12] | half-life [17] | Cmax [19] | Compound | Reduction (Mus musculus [3]) | Reduction (Mus musculus [14]) | PG (Mus musculus [20]) | TG (Mus musculus [21]) | further results
5.56e-05 s⁻¹ | 25900 ng·h/mL | 2.25 h | 27400 ng·h/mL | 4.01 h | 5470 ng/mL | Cc1c(C)c2c(c(C)c1O)CCC(C)(COc1ccc(CC3SC(=O)NC3=O)cc1)O2 (configuration not stated) [TROGLITAZONE] | 50% | 26% | – | – | AUC (Rattus norvegicus [1]): 25900 ng·h/mL; Transactivation [4]: 1.12 fold; half-life [7]: 4.01 h; k el [8]: 5.56e-05 s⁻¹; Tmax [9]: 2.25 h; TG (Mus musculus [10]): inactive; TG (Mus musculus [11]): 50%; Cmax [13]: 5470 ng/mL; PG (Mus musculus [15]): 26%; AUC (Rattus norvegicus [16]): 27400 ng·h/mL; PG (Mus musculus [18]): inactive
– | – | – | – | – | – | Cc1c(C)c2c(c(C)c1OCc1ccccc1)C(CN1CCC[C@H]1COc1ccc(CC3SC(=O)NC3=O)cc1)C(C)(C)O2.O=C(O)/C=C\C(=O)O (some centres not stated) | – | – | 24% | 64% | –
– | – | – | – | – | – | Cc1oc2c(C)c(C)c(O)c(C)c2c1CN1CCC[C@@H](Oc2ccc(/C=C3\SC(=O)NC3=O)cc2)C1 | – | 22% | – | – | Reduction (Mus musculus [22]): inactive; PG (Mus musculus [23]): 22%; TG (Mus musculus [24]): inactive
1.39e-05 s⁻¹ | 15500 ng·h/mL | 3.5 h | 23600 ng·h/mL | 13.1 h | 1250 ng/mL | Cc1c(C)c2c(c(C)c1OCc1ccccc1)C(CN1CCC[C@H]1COc1ccc(/C=C3\SC(=O)NC3=O)cc1)C(C)(C)O2 (some centres not stated) | 52% and 38% | 66% and 40% | 40% | 38% | AUC (Rattus norvegicus [1]): 15500 ng·h/mL; half-life [7]: 13.1 h; PG (Mus musculus [23]): 66%; k el [8]: 1.39e-05 s⁻¹; Tmax [9]: 3.5 h; Cmax [13]: 1250 ng/mL; TG (Mus musculus [25]): 52%; AUC (Rattus norvegicus [16]): 23600 ng·h/mL
– | – | – | – | – | – | Cc1oc2c(C)c(C)c(OCc3ccccc3)c(C)c2c1CN1CCC[C@@H](Oc2ccc(/C=C3\SC(=O)NC3=O)cc2)C1 | – | – | – | – | Reduction (Mus musculus [26]): inactive; TG (Mus musculus [24]): inactive; PG (Mus musculus [27]): inactive; Reduction (Mus musculus [28]): inactive
1.94e-05 s⁻¹ | 53800 ng·h/mL | 5 h | 65000 ng·h/mL | 10.1 h | 4300 ng/mL | Cc1c(C)c2c(c(C)c1OCc1ccccc1)C(CN1CCC[C@H]1COc1ccc(/C=C3\SC(=O)NC3=O)cc1)C(C)(C)O2.O=C(O)/C=C\C(=O)O (some centres not stated) | – | – | 45% | 42% | –
– | – | – | – | – | – | Cc1c(C)c2c(c(C)c1O)C(COc1ccc(CC3SC(=O)NC3=O)cc1)C(C)(C)O2 (configuration not stated) | 31% | 12% | – | – | –
– | – | – | – | – | – | Cc1c(C)c2c(c(C)c1O)C(CN(C)CCOc1ccc(CC3SC(=O)NC3=O)cc1)C(C)(C)O2 (configuration not stated) | – | 19% | – | – | PG (Mus musculus [15]): 19%
– | – | – | – | – | – | Cc1c(C)c2c(c(C)c1OCc1ccccc1)C(CN1CCC[C@@H](Oc3ccc(/C=C4\SC(=O)NC4=O)cc3)C1)C(C)(C)O2 (some centres not stated) | 52% | – | – | – | Reduction (Mus musculus [26]): inactive; TG (Mus musculus [25]): 52%; PG (Mus musculus [27]): inactive
– | – | – | – | – | – | Cc1c(C)c2c(c(C)c1OCc1ccccc1)C(CN1CCC[C@H]1COc1ccc(/C=C3\SC(=O)NC3=O)cc1)C(C)(C)O2.Cl (some centres not stated) | 57% | 25% | 25% | 57% | –
